Results on 20 molecules are retold here after ChEMBL document CHEMBL2440017, “Discovery of a potent, selective, and orally bioavailable histamine H3 receptor antagonist SAR110068 for the treatment of sleep-wake disorders” (Bioorg Med Chem Lett, 2013).

Broadly, the pKi is −log10 of the Ki, conventionally taken in molar units.

pKi: −log10 of the molar value. Active and inactive are the calls of the source. The rule behind the calls is not given here.

One experiment addresses Histamine receptor H3 (Macaca mulatta, UniProt Q865E1). Kind of experiment: Displacement of [3H]N-alpha-methylhistamine from rhesus monkey histamine H3 receptor expressed in CHO cells. The format is cell-based. The essentials: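 Membranes from CHO cells stably expressing rhesus monkey H3 receptor. Competition binding against [3H]N-α-methylhistamine; Ki values are means of three or more determinations.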

In experiment [1] the test system is Rattus norvegicus. The experiment is described as follows: Awakening activity in rat assessed as increased wakefulness at 10 mg/kg, ip after 3 hrs. Type of experiment: functional, organism-based. Details: dose 10 mg/kg. The essentials:
(§1)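 Rats given compound orally at 3 or 10 mg/kg, or reference drugs i.p. or p.o. at 10 mg/kg. EEG recorded during the light phase and scored as wakefulness, slow wave sleep and REM sleep. Time-course analysis of the effects.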

For experiment [2], the system named is Rattus norvegicus. The experiment is described as follows: Awakening activity in rat assessed as increased wakefulness at 10 mg/kg, po after 1 hr. Type of experiment: functional, organism-based. Details: dose 10 mg/kg. The essentials: as §1
In experiment [3] the test system is Rattus norvegicus. The experiment is described as follows: Awakening activity in rat assessed as decrease in slow wave and REM sleep at 10 mg/kg, po. Type of experiment: functional, organism-based. Also noted: dose 10 mg/kg.
Experiment [4] relates to Rattus norvegicus. The experiment is described as follows: Awakening activity in rat assessed as increased wakefulness at 10 mg/kg, po. Also noted: dose 10 mg/kg. The format is functional, organism-based.
For experiment [5], the system named is Rattus norvegicus. The experiment is described as follows: Awakening activity in rat assessed as increased wakefulness at 10 mg/kg, po after 3 to 4 hrs. Type of experiment: functional, organism-based. Also noted: dose 10 mg/kg. The essentials:
as §1

For experiment [6], the system named is Rattus norvegicus. Kind of experiment: Awakening activity in rat assessed as decrease of theta rhythm at 10 mg/kg, po after 3 to 4 hrs. The format is functional, organism-based. Details: dose 10 mg/kg.

Sequence of Histamine receptor H3 (Q865E1 whole entry): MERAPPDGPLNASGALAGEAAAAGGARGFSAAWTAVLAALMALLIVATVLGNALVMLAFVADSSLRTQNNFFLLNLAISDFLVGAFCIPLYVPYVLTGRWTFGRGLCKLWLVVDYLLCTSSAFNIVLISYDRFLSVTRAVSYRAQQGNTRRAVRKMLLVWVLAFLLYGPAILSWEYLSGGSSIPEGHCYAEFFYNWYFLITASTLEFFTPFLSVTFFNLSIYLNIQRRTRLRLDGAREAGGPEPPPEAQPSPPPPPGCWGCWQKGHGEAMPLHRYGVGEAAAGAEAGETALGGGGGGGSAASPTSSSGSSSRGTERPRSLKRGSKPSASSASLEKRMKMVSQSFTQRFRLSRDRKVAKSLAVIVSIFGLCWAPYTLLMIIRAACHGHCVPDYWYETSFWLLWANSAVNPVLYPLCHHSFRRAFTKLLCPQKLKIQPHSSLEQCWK

On to `Cc1cc(N2CC[C@H](N3CCC[C@@H]3C)C2)ccc1NC(=O)C1CC2CCC1C2` (some centres not stated), for which the pKi at Histamine receptor H3 was 9.26.
For the molecule `O=C(c1ccc(OCCCc2c[nH]cn2)cc1)C1CC1`, the outcome with Rattus norvegicus [1] was Active.
Take `Cc1cc(N2CC[C@H](N3CCC[C@@H]3C)C2)ccc1NC(=O)C1CCCO1` (some centres not stated): on Histamine receptor H3, the pKi was 8.13.
Same read-out and setting: in the case of `Cc1cc(NC(=O)C2CCCO2)ccc1N1CCC(N2CCCC2C)C1` (mixture of isomers) it was 7.77; in that of `Cc1cc(N2CC[C@H](N3CCC[C@@H]3C)C2)ccc1NC(=O)C1C(C)(C)C1(C)C`, 9.26; in that of `CC(=O)N1CCCC1C(=O)Nc1ccc(N2CCC(N3CCCC3C)C2)cc1C` (mixture of isomers), 7.24.
At Histamine receptor H3, `Cc1cc(N2CCC(N3CCCC3C)C2)ccc1NC(=O)C1CCCO1` (mixture of isomers) showed a negative-log Ki (pKi) of 8.13.
Regarding `Cc1cc(N2CC[C@@H](N3CCC[C@@H]3C)C2)ccc1NC(=O)C1CCOCC1` (racemic), the pKi on Histamine receptor H3 is 8.41.
`CNC(=O)c1ccc(Oc2ccc3c(c2)CCN(C2CCC2)CC3)nc1`: the outcome in the experiment with Rattus norvegicus [2] was Active.
`S=C(NC1CCCCC1)N1CCC(c2cnc[nH]2)CC1`: the result with Rattus norvegicus [3] and in the experiment on Rattus norvegicus [4] was Active.
Take `C[C@@H]1CCCN1CCc1cc2cc(-c3ccc(C#N)cc3)ccc2o1`: the outcome in the experiment with Rattus norvegicus [5] and in the experiment with Rattus norvegicus [6] was Active.
Turning to `Cc1cc(N2CC[C@H](N3CCC[C@@H]3C)C2)ccc1NC(=O)CC1CCCC1`, on Histamine receptor H3, the pKi was 9.07.
The molecule `CC1CCCN1C1CCN(c2ccc(NC(=O)C3CCCO3)cc2)C1` (mixture of isomers) gave a pKi on Histamine receptor H3 of 8.06.
For the molecule `CC(=O)N1CCCC1C(=O)Nc1ccc(N2CCC(N3CCCC3C)C2)cc1` (mixture of isomers), the pKi at Histamine receptor H3 is 7.85.
At Histamine receptor H3, `CC(=O)N1CCCC1C(=O)Nc1ccc(N2CCC(N3CCCC3C)C2)c(C)c1` (mixture of isomers) showed a pKi of 7.35.
On the same count and under the same terms, the figure for `Cc1cc(N2CCC(N3CCCC3C)C2)ccc1NC(=O)C1CCCCC1` (mixture of isomers) is 8.05.
Same read-out and setting: in the case of `Cc1cc(NC(=O)C2CC3CCC2C3)ccc1N1CCC(N2CCCC2C)C1` (mixture of isomers) it was 6.89; in that of `Cc1cc(N2CC[C@H](N3CCC[C@@H]3C)C2)ccc1NC(=O)C1CCCCC1`, 9.41; in that of `CC1CCCN1C1CCN(c2ccc(NC(=O)C3CC4CCC3C4)cc2)C1` (configuration not stated), 7.80.
The molecule `Cc1cc(N2CCC(N3CCCC3C)C2)ccc1NC(=O)C1CC2CCC1C2` (mixture of isomers) gave a pKi on Histamine receptor H3 of 7.70.
